# Active and inactive are the calls of the source.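 The calls were made as follows, unless noted: active = viability at or below 10% of carrier control in both of two separate runs; inconclusive = viability at or below 10% in only one of the two runs; inactive = the rest.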
# How the values were obtained:
# [1] = Her2 expression decrease, cell viability multiplex – SKBR3 breast tumor cells, AlphaScreen, ATP viability, primary screen (AID 461;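 active = Her2 level under about 52% in both replicate screens, with viability over 70% of control, limit read from the data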;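 as to Her2 level: lower value means less Her2 protein in the cells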;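 as to viability: percent of carrier control wells set as 100% viability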); conditions: SKBR3 Her2 protein level, 18-24 h, measured here: SKBR3 viability, ATP luminescence, at 10 µM
# [2] = biological target: Receptor tyrosine-protein kinase erbB-2 (Homo sapiens) (UniProt P04626); test: as above; conditions: 18-24 h, at 10 µM, stronger effect = lower value
# [3] = reduced viability of SK-BR-3 breast cancer cells – cell-based, 24 h, human, pilot screen (AID 572); conditions: SK-BR-3 viability, CellTiter-Glo luminescence, at 10 µM, stronger effect = lower value;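 also: compound exposure lasted between 18 and 24 h rather than exactly 24 h; 100% = carrier-treated control wells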
# [4] = HUVEC growth inhibition – cell-based, human, primary screen (AID 575;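 active = viability at or below 30% in both replicate assays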;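 also: 100% = median of untreated cell wells with 0.1% DMSO on each plate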); conditions: HUVEC proliferation, CellTiter-Glo luminescence, 72 h; at 10 µM; stronger effect = lower value
# In short: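 Assay system: primary human umbilical vein endothelial cells / Buffer or medium: endothelial basal medium with 2% FBS plus growth supplements / Compound dosing: one dose, 10 µM final, 0.1% DMSO / Timing: 72 h treatment at 37 °C / Signal: CTG luminescence / Benchmarks: 32 DMSO-only cell-control wells (high), 32 MePR drug-control wells (low) per plate / Plate: collagen-coated 384-well format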
# [5] = H69AR cell proliferation blockers – human, duplicate replicates, primary screen (AID 580;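 active = viability at or under a set limit in both replicates, limit being median viability minus 3 SD, cut at about 48% in these data, passing the limit was not always enough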;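 also: 100% = mean luminescence of untreated wells and 0% = no signal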); conditions: H69AR lung tumor cells viability, ATP luminescence, 72 h; at 10 µM; stronger effect = lower value
# [6] = MRP1 drug-resistance reversers in H69AR cells – cell-based, doxorubicin co-treatment, pilot screen (AID 601;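 active = viability loss from added drug above about 55%, and viability with drug at most 40%, in both replicates, limit read from the data, passing the limit was not always enough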); conditions: CellTiter-Glo, 72 h, at 10 µM; for differential viability (reversal): stronger effect = higher value
# [7] = yeast transport mutant growth inhibition pilot in 384-well plates, post-Golgi transport modulator project (AID 636; in the data active = inhibition above about 31%); conditions: absorbance 615 nm, about 18 h, stronger effect = higher value
# [8] = growth suppression of yeast trafficking mutant, preliminary HTS, modulators of trafficking downstream of Golgi apparatus project, 1536-format plate, OD 615 nm (AID 637; in the data active = inhibition above about 30%); conditions: yeast transport mutant growth, absorbance 615 nm, 18 h; stronger effect = higher value
# [9] = H69AR cells + 2 uM doxorubicin, measured here: viability with 2 uM doxorubicin, stronger effect = lower value
# [10] = H69AR cells, compound alone cytotoxicity
# Chain of Receptor tyrosine-protein kinase erbB-2 (Homo sapiens) (P04626 whole entry, looked up): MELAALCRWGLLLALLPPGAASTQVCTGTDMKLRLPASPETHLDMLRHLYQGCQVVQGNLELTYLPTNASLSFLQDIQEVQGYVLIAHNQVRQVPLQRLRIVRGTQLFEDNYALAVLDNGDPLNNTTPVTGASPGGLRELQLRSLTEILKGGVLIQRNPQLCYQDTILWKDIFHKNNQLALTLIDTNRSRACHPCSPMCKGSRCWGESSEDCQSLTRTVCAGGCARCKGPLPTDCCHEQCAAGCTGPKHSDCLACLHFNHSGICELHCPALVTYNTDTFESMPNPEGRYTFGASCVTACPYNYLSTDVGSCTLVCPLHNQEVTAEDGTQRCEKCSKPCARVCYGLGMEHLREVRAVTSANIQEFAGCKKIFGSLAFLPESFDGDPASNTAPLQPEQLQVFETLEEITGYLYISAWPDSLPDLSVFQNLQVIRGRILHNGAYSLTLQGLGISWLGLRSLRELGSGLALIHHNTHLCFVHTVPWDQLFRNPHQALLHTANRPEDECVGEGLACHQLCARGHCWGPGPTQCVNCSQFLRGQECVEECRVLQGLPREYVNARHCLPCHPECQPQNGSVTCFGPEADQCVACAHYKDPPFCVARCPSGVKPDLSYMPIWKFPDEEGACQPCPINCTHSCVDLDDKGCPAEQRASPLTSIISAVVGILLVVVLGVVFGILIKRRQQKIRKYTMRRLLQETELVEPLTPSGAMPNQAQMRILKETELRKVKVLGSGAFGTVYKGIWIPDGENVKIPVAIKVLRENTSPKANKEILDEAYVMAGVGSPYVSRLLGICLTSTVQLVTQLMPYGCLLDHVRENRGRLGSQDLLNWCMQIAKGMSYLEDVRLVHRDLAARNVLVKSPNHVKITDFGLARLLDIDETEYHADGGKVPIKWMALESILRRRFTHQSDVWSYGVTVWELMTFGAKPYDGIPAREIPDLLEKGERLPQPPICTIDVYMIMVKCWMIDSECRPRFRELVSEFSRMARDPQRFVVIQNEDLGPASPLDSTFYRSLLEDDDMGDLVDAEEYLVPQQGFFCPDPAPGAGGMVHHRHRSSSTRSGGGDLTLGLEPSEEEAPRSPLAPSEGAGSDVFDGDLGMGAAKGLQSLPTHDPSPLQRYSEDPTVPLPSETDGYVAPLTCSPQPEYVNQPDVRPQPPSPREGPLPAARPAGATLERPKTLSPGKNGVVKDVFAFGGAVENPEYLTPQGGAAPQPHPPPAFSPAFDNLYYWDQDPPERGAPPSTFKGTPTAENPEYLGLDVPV
Structure (SMILES),viability [1] [%],Her2 level [2],viability [3],viability [4],viability [5],differential viability (reversal) ([6]; H69AR cells + 2 uM doxorubicin),"viability [6, 9] [%]","viability [6, 10] [%]",inhibition [7],inhibition [8]
Cc1ccc(O)c(C(CC(=O)N2CCCC2)c2ccccc2)c1 (stereo not given),89,101% (inactive),89% (inactive),92.4% (inactive),94.8% (inactive),12.3% (inactive),82.5,94.8,-0.38% (inactive),-6.83% (inactive)
CCCN1CCN(C(=O)Cn2c(=O)oc3cc(S(=O)(=O)NCc4ccccc4)ccc32)CC1,92.5,95% (inactive),92.5% (inactive),85.6% (inactive),95.3% (inactive),7.88% (inactive),87.5,95.3,-2.67% (inactive),-0.98% (inactive)
COc1cccc(OC)c1OCCNCCO,126,98% (inactive),126% (inactive),85.7% (inactive),96% (inactive),11.2% (inactive),84.8,96,-1.82% (inactive),0.33% (inactive)
Cc1ccc(-c2nc(CS(=O)CC(=O)NCCN(CC(C)C)CC(C)C)c(C)o2)cc1 (stereo not given),81,84.5% (inactive),81% (inactive),86.4% (inactive),103% (inactive),19.8% (inactive),83.6,103,-5.2% (inactive),0.97% (inactive)
COc1ccc(OC)c(Nc2cc(-c3ccccc3)nc(N)n2)c1,72,69% (inactive),72% (inactive),34.2% (inactive),30.7% (active),-36.4% (inactive),67.1,30.7,-5.92% (inactive),-5.09% (inactive)
CCOC(=O)c1cccc(NC(=O)CSc2nc3ccccc3c(=O)n2CC)c1,87,79% (inactive),87% (inactive),65% (inactive),71.1% (inactive),4.1% (inactive),67,71.1,-3.95% (inactive),0.48% (inactive)
CCOC(=O)N1CCN(C(=O)c2ccc3c(=O)n(CCc4ccccc4)c(=O)[nH]c3c2)CC1,98.5,108% (inactive),98.5% (inactive),77.1% (inactive),85.6% (inactive),30% (inactive),55.6,85.6,-1.49% (inactive),14.8% (inactive)
O=C(CSc1ncnc2c1cnn2Cc1ccccc1)Nc1ccc2c(c1)OCCO2,109,98.5% (inactive),109% (inactive),74.9% (inactive),56.1% (inactive),-5.15% (inactive),61.3,56.1,-4.68% (inactive),-6.23% (inactive)
Cc1cc(C)cc(NC(=O)C2CCCN(S(=O)(=O)c3cnc[nH]3)C2)c1 (stereo not given),99,96% (inactive),99% (inactive),92.5% (inactive),88.6% (inactive),-1.48% (inactive),90.1,88.6,-4.27% (inactive),0.67% (inactive)
COc1ccc(-c2nnc(SCC(=O)NC(=O)NCc3ccco3)o2)cc1,102,85.5% (inactive),102% (inactive),85.9% (inactive),86.8% (inactive),-1.33% (inactive),88.1,86.8,-0.65% (inactive),-2.46% (inactive)
COc1ccc(OC)c(C(=O)CSc2nnc(-c3ccc(OC)c(OC)c3)o2)c1,104,104% (inactive),104% (inactive),75.9% (inactive),74.5% (inactive),0.865% (inactive),73.7,74.5,-5.32% (inactive),-8.85% (inactive)
Cc1nc2nc(Cc3ccccc3)[nH]n2c(=O)c1Cc1ccccc1,117,104% (inactive),117% (inactive),96.6% (inactive),96.2% (inactive),8.81% (inactive),87.4,96.2,-0.53% (inactive),1.64% (inactive)
CCOc1cccc(C(=O)N(Cc2ccc(F)cc2)C2CCS(=O)(=O)C2)c1 (stereo not given),97,98% (inactive),97% (inactive),100% (inactive),86.3% (inactive),-3.54% (inactive),89.9,86.3,-1.82% (inactive),-2.33% (inactive)
O=C(O)CCc1ccc(-c2cccs2)n1CCC(=O)O,108,86.5% (inactive),108% (inactive),107% (inactive),85.8% (inactive),1.25% (inactive),84.6,85.8,-2.24% (inactive),-1.64% (inactive)
CC(Oc1ccc(Br)cc1)C(=O)N1CCc2ccccc21 (stereo not given),85.5,96.5% (inactive),85.5% (inactive),107% (inactive),96.9% (inactive),9.3% (inactive),87.6,96.9,-2.76% (inactive),-3.02% (inactive)

# Source: PubChem BioAssay
